From ChEMBL document CHEMBL4118253, “Expedient synthesis and biological evaluation of alkenyl acyclic nucleoside phosphonate prodrugs” (Bioorg Med Chem, 2018)

Experiments:
[1] = system: Influenza A virus; experiment: Antiviral activity against Influenza A virus H1N1 infected in MDCK cells assessed as inhibition of virus-induced cytopathicity by MTS assay; format: functional, organism-based
[2] = system: Influenza A virus H3N2; experiment: Antiviral activity against Influenza A virus H3N2 infected in MDCK cells assessed as inhibition of virus-induced cytopathicity by MTS assay; format: functional, organism-based
[3] = system: Influenza B virus; experiment: Antiviral activity against Influenza B virus infected in MDCK cells assessed as inhibition of virus-induced cytopathicity by MTS assay; format: functional, organism-based
[4] = Cytotoxicity against MDCK cells assessed as alteration of cell morphology by microscopic analysis; format: cell-based, Canis lupus familiaris; details: dog
[5] = system: Influenza A virus; experiment: Antiviral activity against Influenza A virus H1N1 infected in MDCK cells assessed as inhibition of virus-induced visual cytopathicity; format: functional, organism-based
[6] = system: Influenza A virus H3N2; experiment: Antiviral activity against Influenza A virus H3N2 infected in MDCK cells assessed as inhibition of virus-induced visual cytopathicity; format: functional, organism-based
[7] = system: Influenza B virus; experiment: Antiviral activity against Influenza B virus infected in MDCK cells assessed as inhibition of virus-induced visual cytopathicity; format: functional, organism-based
[8] = system: Vaccinia virus; experiment: Antiviral activity against Vaccinia virus infected in HEL cells assessed as inhibition of virus-induced cytopathicity; format: functional, organism-based; details: Orthopoxvirus vaccinia
[9] = system: Human alphaherpesvirus 3; experiment: Antiviral activity against thymidine kinase deficient Varicella-Zoster virus infected in HEL cells assessed as reduction in virus plaque formation; format: functional, organism-based; details: Human alphaherpesvirus 3, HEL
[10] = Cytotoxicity against HEL cells assessed as alteration of cell morphology by microscopic analysis; format: cell-based; details: human
Summary of the method: (§1)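 The value is the minimal cytotoxic concentration (MCC), the lowest concentration that causes a microscopically visible change in cell morphology. It was read in the same HEL or Vero cell cultures used for the antiviral tests.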

[11] = system: Human adenovirus 2; experiment: Antiviral activity against Adenovirus 2 infected in HEL cells assessed as inhibition of virus-induced cytopathicity; format: functional, organism-based; details: Human mastadenovirus C
[12] = system: Human betaherpesvirus 5; experiment: Antiviral activity against Human cytomegalovirus AD169 infected in HEL cells assessed as inhibition of virus-induced cytopathicity; format: functional, organism-based; details: Human betaherpesvirus 5, AD169, HEL
[13] = system: Human betaherpesvirus 5; experiment: Antiviral activity against Human cytomegalovirus Davis infected in HEL cells assessed as inhibition of virus-induced cytopathicity; format: functional, organism-based; details: Human betaherpesvirus 5, Davis
[14] = system: Human respirovirus 3; experiment: Antiviral activity against Parainfluenza virus 3 infected in human HeLa cells assessed as inhibition of virus-induced cytopathicity; format: functional, organism-based; details: Human respirovirus 3, HeLa
[15] = system: Mammalian orthoreovirus 1; experiment: Antiviral activity against Reovirus-1 infected in human HeLa cells assessed as inhibition of virus-induced cytopathicity; format: functional, organism-based; details: Mammalian orthoreovirus 1, HeLa
[16] = system: Coxsackievirus B4; experiment: Antiviral activity against Coxsackie virus B4 infected in African green monkey Vero cells assessed as inhibition of virus-induced cytopathicity; format: functional, organism-based; details: Enterovirus B
[17] = system: Punta Toro virus; experiment: Antiviral activity against Punta Toro virus infected in African green monkey Vero cells assessed as inhibition of virus-induced cytopathicity; format: functional, organism-based
[18] = Cytotoxicity against African green monkey Vero cells assessed as alteration of cell morphology by microscopic analysis; format: cell-based; details: chlorocebus sabaeus; summary of the method: as §1
[19] = system: Respiratory syncytial virus; experiment: Antiviral activity against Respiratory syncytial virus infected in human HeLa cells assessed as inhibition of virus-induced cytopathicity; format: functional, organism-based
[20] = system: Sindbis virus; experiment: Antiviral activity against Sindbis Virus infected in African green monkey Vero cells assessed as inhibition of virus-induced cytopathicity; format: functional, organism-based
[21] = system: Yellow fever virus; experiment: Antiviral activity against Yellow fever virus infected in African green monkey Vero cells assessed as inhibition of virus-induced cytopathicity; format: functional, organism-based
[22] = Cytotoxicity against human HeLa cells assessed as alteration of cell morphology by microscopic analysis; format: cell-based

Row | Structure (SMILES) | EC50 [1] | EC50 [2] | MCC [4] | EC50 [5] | EC50 [6] | EC50 [7] | EC50 [8] | MCC [10] | further results
1 | NC12CC3CC(CC(C3)C1)C2 [AMANTADINE] | 1.4 µM | 1.6 µM | > 100 µM | 1.8 µM | 2 µM | > 100 µM | – | – | EC50 [3]: > 100 µM
2 | O=c1[nH]c(=O)n([C@H]2C[C@H](O)[C@@H](CO)O2)cc1/C=C/Br [BRIVUDINE] | – | – | – | – | – | – | 19 µM | 250 to 300 µM | EC50 [9]: 0.57 µM
3 | Nc1ccn(C[C@@H](CO)OCP(=O)(O)O)c(=O)n1 [CIDOFOVIR] | – | – | – | – | – | – | 37 µM | > 250 µM | EC50 [11]: 22 µM; EC50 [12]: 1.24 µM
4 | Nc1nc2c(ncn2COC(CO)CO)c(=O)[nH]1 [GANCICLOVIR] | – | – | – | – | – | – | > 100 µM | > 100 µM | EC50 [12]: 11.4 µM; EC50 [13]: 2.29 µM
5 | COc1c(C)c2c(c(O)c1C/C=C(\C)CCC(=O)O)C(=O)OC2 [MYCOPHENOLIC ACID] | – | – | – | – | – | – | – | – | EC50 [14]: 0.4 µM; EC50 [15]: 6.8 µM; EC50 [16]: > 100 µM; EC50 [17]: 6.1 µM; MCC [18]: > 100 µM
6 | CCOC(=O)C1=C[C@@H](OC(CC)CC)[C@H](NC(C)=O)[C@@H](N)C1 [OSELTAMIVIR] | 0.2 µM | > 100 µM | > 100 µM | 1.5 µM | > 100 µM | 2.9 µM | – | – | –
7 | NC(=O)c1ncn([C@@H]2O[C@H](CO)[C@@H](O)[C@H]2O)n1 [RIBAVIRIN] | – | – | > 100 µM | – | – | – | – | – | EC50 [14]: 95 µM; EC50 [15]: > 250 µM; EC50 [19]: 25 µM; EC50 [20]: > 250 µM; EC50 [16]: > 250 µM; EC50 [21]: > 250 µM; MCC [18]: > 250 µM; MCC [22]: > 250 µM
8 | CC(N)C12CC3CC(CC(C3)C1)C2 (configuration not stated) [RIMANTADINE] | > 200 µM | 0.7 µM | > 200 µM | > 200 µM | 0.4 µM | > 200 µM | – | – | EC50 [3]: > 200 µM
9 | Nc1ccn([C@H]2CC[C@@H](CO)O2)c(=O)n1 [ZALCITABINE] | – | – | – | – | – | – | – | > 250 µM | EC50 [11]: 10 µM
